# In ChEMBL document CHEMBL1123547, “Structure-activity relationship of novel oligopeptide antiviral and antitumor agents related to netropsin and distamycin” (1986):
# Legend:
# Type in all cases: functional
# FM3A = test: Evaluation for its inhibitory effect on proliferation of murine mammary carcinoma (FM3A) cells; details: Mus musculus, read-out: ID50 (the source's name)
# L1210 = test: Evaluation for its inhibitory effect on proliferation of murine leukemia L1210 cells; details: Mus musculus, read-out: ID50 (the source's name)
# Oryctolagus cuniculus = species on record: Oryctolagus cuniculus; test: Evaluation for antiviral activity in primary rabbit kidney cell culture; details: read-out: Min cytotoxic concentration
# [1] = tested on: Vesicular stomatitis virus; test: Evaluation for antiviral activity against vesion stomatitis virus in primary rabbit kidney cell culture
# Summary of the method: (§1)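 Primary rabbit kidney cell cultures infected with virus; the endpoint is the compound concentration that reduces virus-induced cytopathogenicity by 50%.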
# Homo sapiens [2] = species on record: Homo sapiens; test: Evaluation for its inhibitory effect on proliferation of human lymphoblast namalva cells; details: read-out: ID50 (the source's name)
# Homo sapiens [3] = species on record: Homo sapiens; test: Evaluation for its inhibitory effect on proliferation of human lymphoblast Raji cells; details: read-out: ID50 (the source's name)
# Vaccinia virus = test: Evaluation for antiviral activity against vaccinia virus in primary rabbit kidney cell culture; details: Orthopoxvirus vaccinia; summary of the method: as §1
# Human alphaherpesvirus 1 = test: Evaluation for antiviral activity against herpes simplex virus type 1 (strain KOS) in primary rabbit kidney cell culture; summary of the method: as §1
# Human alphaherpesvirus 2 = test: Evaluation for antiviral activity against herpes simplex virus type 2 (strain G) in primary rabbit kidney cell culture; summary of the method: as §1
SMILES,IC50 (FM3A) [µg/mL],IC50 (L1210) [µg/mL],MCC (Oryctolagus cuniculus) [µg/mL],MIC [1] [µg/mL],IC50 (Homo sapiens [2]) [µg/mL],IC50 (Homo sapiens [3]) [µg/mL],MIC (Vaccinia virus) [µg/mL],MIC (Human alphaherpesvirus 1) [µg/mL],MIC (Human alphaherpesvirus 2) [µg/mL]
Cn1cc(NC(=O)CNC(=N)N)cc1C(=O)Nc1cn(C)c(C(=O)NCCC(=N)N)n1.O=S(=O)(O)O,> 100,> 100,200,≥ 200,> 100,> 100,40,≥ 200,≥ 200
Nc1ncnc2c1ccn2[C@@H]1O[C@H](CO)[C@@H](O)[C@H]1O [TUBERCIDIN],,,0.4,,,,0.07,≥ 0.4,≥ 0.4
CC[N+](CC)(CC)CC(=O)Nc1cc(C(=O)Nc2cc(C(=O)NCCC(=N)N)n(C)c2)n(C)c1.[Cl-],334,222,> 400,> 400,180,252,300,300,300
NC(=O)c1ncn([C@@H]2O[C@H](CO)[C@@H](O)[C@H]2O)n1 [RIBAVIRIN],,,> 400,200,,,30,> 400,> 400
Cn1cc(NC(=O)c2cc(NC(=O)C[N+](C)(C)C)cn2C)cc1C(=O)NCCC(=N)N.[Cl-],> 1000,543,≥ 400,> 400,,504,20,> 200,> 200
Cl.Cn1cc(NC(=O)c2nc(NC(=O)CNC(=N)N)cn2C)cc1C(=O)NCCC(=N)N,> 100,> 100,> 400,> 400,> 100,> 100,40,> 400,> 400
Cl.Cn1cc(NC(=O)c2cc(NC(=O)CNC(=N)N)cn2C)cc1C(=O)NCCC(=N)N [NETROPSIN CHLORIDE],321,245,40,≥ 40,103,139,2,≥ 40,≥ 40
Cl.Cn1cc(NC(=O)c2cc(N)cn2C)cc1C(=O)NCCC(=N)N,327,276,400,≥ 400,36,43,20,150,150
Cl.Cn1cc(NC(=O)c2cc(NC(=O)c3cc(N)cn3C)cn2C)cc1C(=O)NCCC(=N)N [DEFORMYLDISTAMYCIN],454,174,100,≥ 100,29,32,7,≥ 100,≥ 100
Cl.Cl.Cn1cc(NC(=O)c2cc(NC(=O)c3cc(NC=O)cn3C)cn2C)cc1C(=O)NCCC(=N)N,31,27,200,≥ 200,22,24,0.2,70,70
Cl.Cn1cc(NC(=O)c2nc(NC(=O)c3nc(NC(=O)CNC(=N)N)cn3C)cn2C)nc1C(=O)NCCC(=N)N,46,42,100,≥ 100,100,52,≥ 100,≥ 100,≥ 100
Nc1ncnc2c1ncn2C[C@H](O)CO [(S)-DHPA],,,> 400,20,,,70,> 400,> 400
Cn1cc(NC(=O)c2nc(NC(=O)CNC(=N)N)cn2C)nc1C(=O)NCCC(=N)N.O=S(=O)(O)O,> 500,238,> 400,> 400,261,316,300,> 400,> 400
Nc1ccnc2c1ncn2[C@@H]1C[C@H](CO)[C@@H](O)[C@H]1O,,,> 400,,,,0.3,200,≥ 400
